Laboratory results reported in ChEMBL document CHEMBL4138258 (ACS Med Chem Lett, 2017).

How the values were obtained:
Cannabinoid receptor 2 [1] = target: T1, Cannabinoid receptor 2 (Homo sapiens, UniProt P34972); test: Agonist activity at recombinant human CB2 receptor expressed in HEK293 cells assessed as increase in beta arrestin recruitment measured after 2 to 3 hrs by PathHunter assay; assay type: functional, cell-based
Cannabinoid receptor 2 [2] = target: T1, Cannabinoid receptor 2; test: Agonist activity at recombinant human CB2 receptor expressed in HEK293 cells assessed as increase in beta arrestin recruitment measured after 2 to 3 hrs by PathHunter assay relative to CP55940; assay type: functional, cell-based
Cannabinoid receptor 1 [3] = target: Cannabinoid receptor 1 (Homo sapiens, UniProt P21554); test: Agonist activity at recombinant human CB1 receptor expressed in HEK293 cells assessed as increase in beta arrestin recruitment measured after 2 to 3 hrs by PathHunter assay; assay type: functional, cell-based
Cannabinoid receptor 2 [4] = target: T2, Cannabinoid receptor 2 (Rattus norvegicus, UniProt Q9QZN9); test: Agonist activity at recombinant rat CB2 receptor expressed in HEK293 cells assessed as increase in beta arrestin recruitment measured after 2 to 3 hrs by PathHunter assay; assay type: functional, cell-based
T2 sequence (Q9QZN9 whole entry): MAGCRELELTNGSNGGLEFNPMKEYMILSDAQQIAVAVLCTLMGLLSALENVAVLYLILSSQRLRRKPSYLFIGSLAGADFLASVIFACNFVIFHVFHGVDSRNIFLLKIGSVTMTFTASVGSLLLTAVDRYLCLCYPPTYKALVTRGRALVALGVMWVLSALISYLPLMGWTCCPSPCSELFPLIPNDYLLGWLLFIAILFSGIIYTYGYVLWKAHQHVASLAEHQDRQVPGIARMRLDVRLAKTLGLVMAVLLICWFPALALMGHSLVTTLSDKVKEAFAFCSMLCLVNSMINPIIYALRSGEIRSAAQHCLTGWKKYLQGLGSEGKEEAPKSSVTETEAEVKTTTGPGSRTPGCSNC

[5] = target: T3, Cannabinoid receptor 2 (Rattus norvegicus) (UniProt Q9QZN9); test: Agonist activity at recombinant rat CB2 receptor expressed in HEK293 cells assessed as increase in beta arrestin recruitment measured after 2 to 3 hrs by PathHunter assay relative to CP55940; assay type: functional, cell-based
T3 sequence (whole entry): T2 sequence (Q9QZN9 whole entry)
In short: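 Beta-arrestin recruitment EC50 is the mean of three or more independent experiments (logSD < 0.4). Intrinsic activity (Emax) is expressed relative to CP-55,940 set at 100.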

Cannabinoid receptor 1 [6] = target: Cannabinoid receptor 1 (Rattus norvegicus, UniProt P20272); test: Agonist activity at recombinant rat CB1 receptor expressed in HEK293 cells assessed as increase in beta arrestin recruitment measured after 2 to 3 hrs by PathHunter assay; assay type: functional, cell-based
[7] = Half life in human liver microsomes; assay type: ADME, microsome
[8] = Half life in rat liver microsomes; assay type: ADME, microsome
[9] = Half life in mouse liver microsomes; assay type: ADME, microsome
[10] = Ratio of drug level in brain to plasma in Sprague-Dawley rat at 3 mg/kg, po measured after 2 hrs; assay type: ADME, organism-based; conditions: brain and plasma, read-out: BPR
[11] = target: T3, Cannabinoid receptor 2 (Rattus norvegicus); test: Induction of recombinant HA-tagged rat CB2 receptor internalization expressed in CHOK1 cells at 10 uM measured after 1 hr by time-resolved flow cytometry relative to CP55940; assay type: functional, cell-based

Sequence of Cannabinoid receptor 1 (Homo sapiens, UniProt P21554) (P21554 whole entry): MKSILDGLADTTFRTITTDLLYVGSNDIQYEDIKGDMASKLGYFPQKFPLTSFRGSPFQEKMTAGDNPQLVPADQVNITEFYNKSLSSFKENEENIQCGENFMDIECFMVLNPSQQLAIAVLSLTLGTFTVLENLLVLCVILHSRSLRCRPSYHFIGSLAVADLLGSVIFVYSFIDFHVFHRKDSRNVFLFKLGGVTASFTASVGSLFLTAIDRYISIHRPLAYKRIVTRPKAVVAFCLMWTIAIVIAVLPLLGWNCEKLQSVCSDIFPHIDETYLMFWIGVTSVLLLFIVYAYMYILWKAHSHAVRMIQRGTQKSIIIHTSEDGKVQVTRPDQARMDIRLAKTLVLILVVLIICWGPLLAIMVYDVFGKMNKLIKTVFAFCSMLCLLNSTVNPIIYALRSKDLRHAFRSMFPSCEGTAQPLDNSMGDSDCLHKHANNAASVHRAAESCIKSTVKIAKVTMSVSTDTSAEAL
Sequence of Cannabinoid receptor 1 (Rattus norvegicus, UniProt P20272) (P20272 whole entry): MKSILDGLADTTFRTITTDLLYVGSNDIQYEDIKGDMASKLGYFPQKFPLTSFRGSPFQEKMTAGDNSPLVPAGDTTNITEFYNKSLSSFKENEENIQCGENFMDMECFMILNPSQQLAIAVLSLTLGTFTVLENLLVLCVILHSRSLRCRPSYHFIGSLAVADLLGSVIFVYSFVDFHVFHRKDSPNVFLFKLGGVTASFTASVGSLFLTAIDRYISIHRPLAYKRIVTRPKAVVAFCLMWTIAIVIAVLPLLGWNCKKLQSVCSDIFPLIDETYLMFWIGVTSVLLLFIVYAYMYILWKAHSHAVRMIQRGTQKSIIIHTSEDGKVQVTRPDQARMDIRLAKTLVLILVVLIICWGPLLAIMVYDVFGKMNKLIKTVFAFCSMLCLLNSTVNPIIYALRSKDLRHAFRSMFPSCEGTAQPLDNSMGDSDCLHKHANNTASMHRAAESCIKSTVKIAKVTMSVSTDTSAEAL
T1 sequence (P34972 whole entry): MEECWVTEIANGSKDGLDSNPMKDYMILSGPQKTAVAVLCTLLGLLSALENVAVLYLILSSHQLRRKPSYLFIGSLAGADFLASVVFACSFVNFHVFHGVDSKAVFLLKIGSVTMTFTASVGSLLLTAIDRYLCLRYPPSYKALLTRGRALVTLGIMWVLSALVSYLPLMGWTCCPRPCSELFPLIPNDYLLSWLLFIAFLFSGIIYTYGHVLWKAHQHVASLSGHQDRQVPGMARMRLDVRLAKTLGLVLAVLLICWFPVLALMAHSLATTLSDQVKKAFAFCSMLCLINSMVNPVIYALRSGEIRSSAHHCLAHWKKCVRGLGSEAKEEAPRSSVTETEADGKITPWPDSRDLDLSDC

SMILES: O=C(NC1(C(F)(F)F)CCC1)c1nn(-c2c[n+]([O-])ccn2)c2c1C[C@@H]1C[C@H]21
- EC50 (Cannabinoid receptor 2 [1]): 1.2 nM
- Emax (Cannabinoid receptor 2 [2]): 115%
- EC50 (Cannabinoid receptor 1 [3]): > 10000 nM
- EC50 (Cannabinoid receptor 2 [4]): 1.6 nM
- Emax [5]: 106%
- EC50 (Cannabinoid receptor 1 [6]): > 10000 nM
- half-life [7]: > 1 h
- half-life [8]: > 1 h

SMILES: O=C(N[C@H](CO)c1ccccc1)c1nn(-c2c[n+]([O-])ccn2)c2c1C[C@@H]1C[C@H]21
- Emax (Cannabinoid receptor 2 [2]): 96%
- EC50 (Cannabinoid receptor 1 [3]): > 10000 nM
- EC50 (Cannabinoid receptor 2 [4]): 60 nM
- Emax [5]: 72%
- EC50 (Cannabinoid receptor 1 [6]): > 10000 nM
- half-life [7]: > 1 h
- half-life [8]: > 1 h

SMILES: CC(C)(C)[C@@H](CO)NC(=O)c1nn(-c2cnccn2)c2c1C[C@@H]1C[C@H]21
- EC50 (Cannabinoid receptor 2 [1]): 59 nM
- Emax (Cannabinoid receptor 2 [2]): 107%
- EC50 (Cannabinoid receptor 1 [3]): > 10000 nM
- EC50 (Cannabinoid receptor 2 [4]): 53 nM
- Emax [5]: 95%
- EC50 (Cannabinoid receptor 1 [6]): > 10000 nM
- half-life [7]: > 1 h
- half-life [8]: > 1 h
- half-life [9]: 0.4 h
- Kp at 2 h [10]: 0.1

SMILES: O=C(N[C@@H](CO)C(F)(F)F)c1nn(-c2c[n+]([O-])ccn2)c2c1C[C@@H]1C[C@H]21
- EC50 (Cannabinoid receptor 2 [1]): 17.2 nM
- Emax (Cannabinoid receptor 2 [2]): 119%
- EC50 (Cannabinoid receptor 1 [3]): > 10000 nM
- EC50 (Cannabinoid receptor 2 [4]): 35 nM
- Emax [5]: 107%
- EC50 (Cannabinoid receptor 1 [6]): > 10000 nM
- half-life [7]: > 1 h
- half-life [8]: > 1 h

SMILES: CC(C)(CO)NC(=O)c1nn(-c2cnccn2)c2c1C[C@H]1C[C@@H]21
- Emax [5]: 85%
- half-life [7]: > 1 h
- half-life [8]: > 1 h
- half-life [9]: > 1 h

SMILES: O=C(N[C@H](CO)C(F)(F)F)c1nn(-c2c[n+]([O-])ccn2)c2c1C[C@@H]1C[C@H]21
- EC50 (Cannabinoid receptor 2 [1]): 280 nM
- Emax (Cannabinoid receptor 2 [2]): 98%
- EC50 (Cannabinoid receptor 1 [3]): > 10000 nM
- EC50 (Cannabinoid receptor 2 [4]): 530 nM
- Emax [5]: 85%
- EC50 (Cannabinoid receptor 1 [6]): > 10000 nM
- half-life [7]: > 1 h
- half-life [8]: > 1 h

SMILES: O=C(NC1(C(F)(F)F)CC1)c1nn(-c2c[n+]([O-])ccn2)c2c1C[C@@H]1C[C@H]21
- EC50 (Cannabinoid receptor 1 [3]): > 10000 nM
- EC50 (Cannabinoid receptor 2 [4]): 14.5 nM
- Emax [5]: 103%
- EC50 (Cannabinoid receptor 1 [6]): > 10000 nM
- half-life [7]: > 1 h
- half-life [8]: > 1 h

SMILES: CC(C)[C@@H](CO)NC(=O)c1nn(-c2c[n+]([O-])ccn2)c2c1C[C@@H]1C[C@H]21
- EC50 (Cannabinoid receptor 2 [1]): 46 nM
- Emax (Cannabinoid receptor 2 [2]): 103%
- EC50 (Cannabinoid receptor 1 [3]): > 10000 nM
- EC50 (Cannabinoid receptor 2 [4]): 55 nM
- Emax [5]: 88%
- EC50 (Cannabinoid receptor 1 [6]): > 10000 nM
- half-life [7]: > 1 h
- half-life [8]: > 1 h

SMILES: CC(C)(C)[C@H](CO)NC(=O)c1nn(-c2cnccn2)c2c1C[C@@H]1C[C@H]21
- EC50 (Cannabinoid receptor 2 [1]): 560 nM
- Emax (Cannabinoid receptor 2 [2]): 78%
- EC50 (Cannabinoid receptor 1 [3]): > 10000 nM

SMILES: CC(C)(CO)NC(=O)c1nn(-c2ccc(F)cc2F)c2c1C[C@H]1C[C@@H]21
- Emax [5]: 46%
- Activity [11]: 68%

SMILES: CC1(NC(=O)c2nn(-c3c[n+]([O-])ccn3)c3c2C[C@@H]2C[C@H]32)CC1
- EC50 (Cannabinoid receptor 2 [1]): 91 nM
- Emax (Cannabinoid receptor 2 [2]): 102%
- EC50 (Cannabinoid receptor 1 [3]): > 10000 nM
- EC50 (Cannabinoid receptor 2 [4]): 290 nM
- Emax [5]: 81%
- EC50 (Cannabinoid receptor 1 [6]): > 10000 nM

SMILES: O=C(NC1(CO)CCCC1)c1nn(-c2c[n+]([O-])ccn2)c2c1C[C@@H]1C[C@H]21
- EC50 (Cannabinoid receptor 2 [1]): 5.6 nM
- Emax (Cannabinoid receptor 2 [2]): 112%
- EC50 (Cannabinoid receptor 1 [3]): > 10000 nM
- EC50 (Cannabinoid receptor 2 [4]): 6.8 nM
- Emax [5]: 106%
- EC50 (Cannabinoid receptor 1 [6]): > 10000 nM
- half-life [7]: > 1 h
- half-life [8]: > 1 h

SMILES: CC(C)(C)[C@@H](CO)NC(=O)c1nn(-c2cnccn2)c2c1C[C@H]1C[C@@H]21
- EC50 (Cannabinoid receptor 2 [1]): 26 nM
- Emax (Cannabinoid receptor 2 [2]): 104%
- EC50 (Cannabinoid receptor 1 [3]): > 10000 nM
- EC50 (Cannabinoid receptor 2 [4]): 21 nM
- Emax [5]: 78%
- EC50 (Cannabinoid receptor 1 [6]): > 10000 nM
- half-life [7]: > 1 h
- half-life [8]: 0.633 h
- half-life [9]: 0.15 h
